{
  "source": "ChEMBL document CHEMBL3098111",
  "about": "“Discovery of 2,5-diarylnicotinamides as selective orexin-2 receptor antagonists (2-SORAs)” (Bioorg Med Chem Lett, 2013)",
  "key": {"[1]": {"biological_target": "Endothelin receptor type B (Homo sapiens) (UniProt P24530)", "experiment": "Inhibition of human ETB receptor at 10 uM relative to control"}, "[2]": {"biological_target": "Alpha-1D adrenergic receptor (Homo sapiens) (UniProt P25100)", "experiment": "Inhibition of human alpha1D adrenergic receptor at 10 uM relative to control"}, "Cricetinae": {"test_system": "Cricetinae", "experiment": "Inhibition of hamster ATP-sensitive potassium channel at 10 uM relative to control"}, "Mu-type opioid receptor": {"biological_target": "Mu-type opioid receptor (Homo sapiens, UniProt P35372)", "experiment": "Inhibition of human mu opioid receptor at 1 uM relative to control"}, "[3]": {"biological_target": "Histamine H1 receptor (Homo sapiens) (UniProt P35367)", "sequence (P35367 whole entry)": "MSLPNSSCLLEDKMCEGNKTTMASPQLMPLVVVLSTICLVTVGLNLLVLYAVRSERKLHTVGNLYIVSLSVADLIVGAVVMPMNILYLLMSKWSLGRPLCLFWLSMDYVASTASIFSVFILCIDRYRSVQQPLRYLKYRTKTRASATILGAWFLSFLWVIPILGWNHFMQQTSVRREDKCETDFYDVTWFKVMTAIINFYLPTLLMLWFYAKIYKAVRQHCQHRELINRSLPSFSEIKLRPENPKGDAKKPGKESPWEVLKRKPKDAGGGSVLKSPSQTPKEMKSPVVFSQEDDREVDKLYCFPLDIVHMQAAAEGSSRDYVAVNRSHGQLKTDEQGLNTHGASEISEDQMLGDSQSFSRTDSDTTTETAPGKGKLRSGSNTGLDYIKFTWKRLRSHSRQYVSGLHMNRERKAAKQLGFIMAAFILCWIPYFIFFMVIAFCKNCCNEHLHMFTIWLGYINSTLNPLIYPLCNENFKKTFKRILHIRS", "experiment": "Inhibition of human histamine H1 receptor at 10 uM relative to control"}, "Oryctolagus cuniculus [4]": {"species_on_record": "Oryctolagus cuniculus", "experiment": "Inhibition of rabbit monoamine transporter at 10 nM relative to control"}, "[5]": {"biological_target": "Epidermal growth factor receptor (Homo sapiens) (UniProt P00533)", "sequence (P00533 whole entry)": "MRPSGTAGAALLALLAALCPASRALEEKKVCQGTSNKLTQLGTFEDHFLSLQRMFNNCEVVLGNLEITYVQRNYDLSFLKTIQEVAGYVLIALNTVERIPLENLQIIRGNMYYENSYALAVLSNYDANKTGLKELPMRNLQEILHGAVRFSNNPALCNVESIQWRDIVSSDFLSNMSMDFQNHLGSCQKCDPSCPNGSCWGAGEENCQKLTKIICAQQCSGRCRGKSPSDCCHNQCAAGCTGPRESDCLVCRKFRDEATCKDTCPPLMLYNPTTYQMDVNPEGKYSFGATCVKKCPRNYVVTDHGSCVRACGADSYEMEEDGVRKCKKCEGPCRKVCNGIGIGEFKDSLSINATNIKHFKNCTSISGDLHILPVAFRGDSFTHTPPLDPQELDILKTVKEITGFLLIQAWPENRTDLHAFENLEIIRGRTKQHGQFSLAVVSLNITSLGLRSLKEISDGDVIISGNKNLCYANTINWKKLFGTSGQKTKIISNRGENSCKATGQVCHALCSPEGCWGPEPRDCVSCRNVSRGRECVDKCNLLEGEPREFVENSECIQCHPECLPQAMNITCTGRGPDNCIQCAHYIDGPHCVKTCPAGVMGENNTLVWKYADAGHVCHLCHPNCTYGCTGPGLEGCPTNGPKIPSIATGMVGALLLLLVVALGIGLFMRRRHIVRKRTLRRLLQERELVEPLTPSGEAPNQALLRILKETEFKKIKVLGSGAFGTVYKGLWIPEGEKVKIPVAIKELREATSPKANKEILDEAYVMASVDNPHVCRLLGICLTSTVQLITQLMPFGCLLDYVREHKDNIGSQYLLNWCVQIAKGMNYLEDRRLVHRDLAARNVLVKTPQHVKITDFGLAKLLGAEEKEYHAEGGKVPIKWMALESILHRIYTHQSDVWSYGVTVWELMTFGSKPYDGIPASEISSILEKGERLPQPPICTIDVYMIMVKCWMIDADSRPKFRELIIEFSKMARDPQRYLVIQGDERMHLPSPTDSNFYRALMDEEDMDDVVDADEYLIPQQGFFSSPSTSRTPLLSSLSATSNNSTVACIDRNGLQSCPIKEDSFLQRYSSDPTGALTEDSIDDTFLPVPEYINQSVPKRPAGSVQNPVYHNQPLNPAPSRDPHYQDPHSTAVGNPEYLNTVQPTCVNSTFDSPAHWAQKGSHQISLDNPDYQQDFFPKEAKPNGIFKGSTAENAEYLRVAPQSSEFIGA", "experiment": "Inhibition of human EGF receptor at 10 uM relative to control"}, "[6]": {"biological_target": "Inositol 1,4,5-trisphosphate-gated calcium channel ITPR1 (Rattus norvegicus) (UniProt P29994)", "experiment": "Inhibition of rat IP3 receptor at 10 uM relative to control"}, "[7]": {"biological_target": "Muscarinic acetylcholine receptor M3 (Homo sapiens) (UniProt P20309)", "experiment": "Inhibition of human muscarinic M3 receptor at 10 uM relative to control"}, "[8]": {"biological_target": "Macrophage metalloelastase (Homo sapiens) (UniProt P39900)", "sequence (P39900 106-470 limits assumed)": "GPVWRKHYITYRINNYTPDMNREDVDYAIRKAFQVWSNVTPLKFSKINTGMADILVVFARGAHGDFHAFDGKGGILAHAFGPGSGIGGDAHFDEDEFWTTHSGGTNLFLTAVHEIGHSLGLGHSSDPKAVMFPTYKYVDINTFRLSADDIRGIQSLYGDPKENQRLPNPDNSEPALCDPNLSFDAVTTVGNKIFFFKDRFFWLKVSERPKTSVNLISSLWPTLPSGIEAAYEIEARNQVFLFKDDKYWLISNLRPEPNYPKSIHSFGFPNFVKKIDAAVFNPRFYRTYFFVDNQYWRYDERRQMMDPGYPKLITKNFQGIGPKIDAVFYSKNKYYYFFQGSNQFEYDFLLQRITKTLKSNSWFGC", "experiment": "Inhibition of human MMP-12 at 10 uM relative to control"}, "[9]": {"biological_target": "5-hydroxytryptamine receptor 1B (Rattus norvegicus) (UniProt P28564)", "sequence (P28564 whole entry)": "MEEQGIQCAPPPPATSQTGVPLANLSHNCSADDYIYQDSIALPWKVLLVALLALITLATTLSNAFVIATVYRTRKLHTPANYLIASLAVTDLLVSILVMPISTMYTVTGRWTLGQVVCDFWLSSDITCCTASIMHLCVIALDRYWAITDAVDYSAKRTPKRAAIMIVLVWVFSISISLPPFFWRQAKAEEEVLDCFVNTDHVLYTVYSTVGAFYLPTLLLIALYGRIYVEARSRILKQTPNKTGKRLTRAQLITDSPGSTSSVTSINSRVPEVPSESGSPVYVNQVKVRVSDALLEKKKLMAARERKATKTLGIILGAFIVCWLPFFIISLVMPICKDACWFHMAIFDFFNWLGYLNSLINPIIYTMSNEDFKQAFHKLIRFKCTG", "experiment": "Inhibition of rat 5-HT1B receptor at 10 uM relative to control"}, "[10]": {"biological_target": "Sodium-dependent dopamine transporter (Homo sapiens) (UniProt Q01959)", "experiment": "Inhibition of human DAT at 10 uM relative to control"}, "[11]": {"biological_target": "Polyunsaturated fatty acid lipoxygenase ALOX12 (Homo sapiens) (UniProt P18054)", "experiment": "Inhibition of human 12-lipoxygenase at 10 uM relative to control"}, "Rattus norvegicus [12]": {"species_on_record": "Rattus norvegicus", "experiment": "Inhibition of rat choline transporter at 10 uM relative to control"}, "D(3) dopamine receptor [13]": {"biological_target": "T1, D(3) dopamine receptor (Homo sapiens, UniProt P35462)", "T1 sequence (P35462 whole entry)": "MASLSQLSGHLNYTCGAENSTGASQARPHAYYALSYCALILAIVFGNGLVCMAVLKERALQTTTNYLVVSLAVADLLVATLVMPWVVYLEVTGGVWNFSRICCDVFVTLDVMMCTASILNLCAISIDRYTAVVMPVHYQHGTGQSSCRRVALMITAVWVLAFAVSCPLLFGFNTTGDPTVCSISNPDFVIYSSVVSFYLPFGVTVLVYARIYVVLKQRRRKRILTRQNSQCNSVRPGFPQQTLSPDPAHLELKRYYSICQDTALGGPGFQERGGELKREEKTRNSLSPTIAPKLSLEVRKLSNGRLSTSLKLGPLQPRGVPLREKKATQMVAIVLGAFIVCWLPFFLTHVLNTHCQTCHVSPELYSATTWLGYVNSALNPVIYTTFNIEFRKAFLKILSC", "experiment": "Inhibition of human dopamine D3 receptor at 10 nM relative to control"}, "[14]": {"biological_target": "Nitric oxide synthase 1 (Rattus norvegicus) (UniProt P29476)", "experiment": "Inhibition of rat nNOS at 10 uM relative to control"}, "Homo sapiens": {"species_on_record": "Homo sapiens", "experiment": "Selectivity ratio of Ki for human orexin-1 receptor to Ki for human orexin-2 receptor", "in_short": "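Radioligand binding: a high-affinity radioligand was bound to membranes from human cells overexpressing OX1R or OX2R, and inhibition of that binding was measured and expressed as Ki. The ratio is the OX1R Ki divided by the OX2R Ki.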"}, "[15]": {"biological_target": "Galanin receptor type 1 (Homo sapiens) (UniProt P47211)", "experiment": "Inhibition of human GAL1 receptor at 10 uM relative to control"}, "Oryctolagus cuniculus [16]": {"species_on_record": "Oryctolagus cuniculus", "experiment": "Inhibition of rabbit monoamine transporter at 10 uM relative to control"}, "[17]": {"biological_target": "D(4) dopamine receptor (Homo sapiens) (UniProt P21917)", "sequence (P21917 whole entry)": "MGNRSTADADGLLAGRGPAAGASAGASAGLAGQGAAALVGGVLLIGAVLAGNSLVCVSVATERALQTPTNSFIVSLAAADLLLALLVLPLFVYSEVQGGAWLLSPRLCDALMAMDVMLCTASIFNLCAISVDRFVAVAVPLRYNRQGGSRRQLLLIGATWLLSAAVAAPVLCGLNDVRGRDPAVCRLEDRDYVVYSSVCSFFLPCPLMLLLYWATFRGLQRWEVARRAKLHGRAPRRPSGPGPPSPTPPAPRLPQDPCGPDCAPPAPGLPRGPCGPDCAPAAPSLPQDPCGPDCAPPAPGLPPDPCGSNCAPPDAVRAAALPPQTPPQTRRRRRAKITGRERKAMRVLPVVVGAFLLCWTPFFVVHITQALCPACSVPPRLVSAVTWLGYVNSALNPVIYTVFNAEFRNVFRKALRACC", "experiment": "Inhibition of human dopamine D4.4 receptor at 10 uM relative to control"}, "[18]": {"biological_target": "Glutamate NMDA receptor (Rattus norvegicus) (UniProt P35439+Q00959+Q00960+Q00961+Q62645+Q8VHN2+Q9R1M7)", "experiment": "Inhibition of rat NMDA receptor phencyclidine binding site at 10 uM relative to control", "type": "protein-complex assay"}, "[19]": {"biological_target": "Prostaglandin E2 receptor EP4 subtype (Homo sapiens) (UniProt P35408)", "experiment": "Inhibition of human prostanoid EP4 receptor at 10 uM relative to control"}, "Rattus norvegicus [20]": {"species_on_record": "Rattus norvegicus", "experiment": "Inhibition of rat bombesin receptor at 10 uM relative to control"}, "Gallus gallus": {"species_on_record": "Gallus gallus", "experiment": "Inhibition of chicken MT receptor at 10 uM relative to control"}, "[21]": {"biological_target": "Histamine H3 receptor (Homo sapiens) (UniProt Q9Y5N1)", "sequence (Q9Y5N1 whole entry)": "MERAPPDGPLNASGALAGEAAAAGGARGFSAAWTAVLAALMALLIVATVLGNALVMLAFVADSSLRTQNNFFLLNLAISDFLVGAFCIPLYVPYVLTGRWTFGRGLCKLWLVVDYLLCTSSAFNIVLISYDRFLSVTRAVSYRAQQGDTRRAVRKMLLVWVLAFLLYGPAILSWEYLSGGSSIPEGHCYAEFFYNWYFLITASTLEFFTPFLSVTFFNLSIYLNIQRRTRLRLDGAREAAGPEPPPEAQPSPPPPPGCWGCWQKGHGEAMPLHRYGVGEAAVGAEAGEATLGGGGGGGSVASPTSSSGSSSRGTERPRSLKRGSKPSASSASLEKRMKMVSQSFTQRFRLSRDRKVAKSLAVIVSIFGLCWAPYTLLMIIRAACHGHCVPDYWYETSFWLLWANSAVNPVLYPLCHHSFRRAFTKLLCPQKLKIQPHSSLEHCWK", "experiment": "Inhibition of human histamine H3 receptor at 10 uM relative to control"}, "D(3) dopamine receptor [22]": {"biological_target": "T1, D(3) dopamine receptor", "experiment": "Inhibition of human dopamine D3 receptor at 1 uM relative to control"}, "[23]": {"biological_target": "Peroxisome proliferator-activated receptor alpha (Homo sapiens) (UniProt Q07869)", "sequence (Q07869 whole entry)": "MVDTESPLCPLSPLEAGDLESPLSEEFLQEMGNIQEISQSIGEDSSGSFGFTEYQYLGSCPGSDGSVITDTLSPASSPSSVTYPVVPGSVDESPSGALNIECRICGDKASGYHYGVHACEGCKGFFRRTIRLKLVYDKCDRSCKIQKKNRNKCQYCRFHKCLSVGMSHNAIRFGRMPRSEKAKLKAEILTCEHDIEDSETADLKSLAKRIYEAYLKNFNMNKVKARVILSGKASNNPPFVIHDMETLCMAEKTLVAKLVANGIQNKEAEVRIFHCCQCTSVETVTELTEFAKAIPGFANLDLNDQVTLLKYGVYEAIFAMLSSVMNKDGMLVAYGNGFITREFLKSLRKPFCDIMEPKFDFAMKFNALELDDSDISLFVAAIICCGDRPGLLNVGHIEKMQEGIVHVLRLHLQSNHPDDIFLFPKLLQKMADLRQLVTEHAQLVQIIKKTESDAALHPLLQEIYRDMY", "experiment": "Inhibition of human PPARalpha at 10 uM relative to control"}, "Cavia porcellus [24]": {"species_on_record": "Cavia porcellus", "experiment": "Inhibition of guinea pig adenosine transporter at 1 uM relative to control"}, "[25]": {"biological_target": "T2, GABA-A receptor; alpha-1/beta-3/gamma-2 (Homo sapiens) (UniProt P14867+P18507+P28472)", "experiment": "Inhibition of human GABA alpha1beta3gamma2 receptor at 10 uM relative to control", "type": "protein-complex assay"}, "Bos taurus": {"species_on_record": "Bos taurus", "experiment": "Inhibition of bovine PDE6 at 100 uM relative to control"}, "[26]": {"biological_target": "Estrogen receptor (Homo sapiens) (UniProt P03372)", "experiment": "Inhibition of human ERalpha receptor at 10 uM relative to control"}, "Rattus norvegicus [27]": {"species_on_record": "Rattus norvegicus", "experiment": "Inhibition of rat GABAA central type receptor muscimol binding site at 10 uM relative to control"}, "[28]": {"biological_target": "Muscarinic acetylcholine receptor M2 (Homo sapiens) (UniProt P08172)", "experiment": "Inhibition of human muscarinic M2 receptor at 10 uM relative to control"}, "[29]": {"biological_target": "Neutrophil elastase (Homo sapiens) (UniProt P08246)", "sequence (P08246 whole entry)": "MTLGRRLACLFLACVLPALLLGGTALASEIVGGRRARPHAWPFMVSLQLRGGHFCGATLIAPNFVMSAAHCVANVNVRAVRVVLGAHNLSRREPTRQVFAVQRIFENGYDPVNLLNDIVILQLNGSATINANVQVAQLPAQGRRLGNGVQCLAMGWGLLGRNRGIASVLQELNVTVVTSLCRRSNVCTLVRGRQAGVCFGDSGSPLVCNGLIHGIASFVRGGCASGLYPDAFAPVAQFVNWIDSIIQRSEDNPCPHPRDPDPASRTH", "experiment": "Inhibition of human neutrophil elastase 2 at 30 uM relative to control"}, "[30]": {"biological_target": "T2, GABA-A receptor; alpha-1/beta-3/gamma-2 (Homo sapiens)", "experiment": "Inhibition of human GABA alpha1beta3gamma2 receptor muscimol binding site at 10 uM relative to control", "type": "protein-complex assay"}, "[31]": {"biological_target": "Thromboxane A2 receptor (Homo sapiens) (UniProt P21731)", "experiment": "Inhibition of human thromboxane A2 receptor at 10 uM relative to control"}, "[32]": {"biological_target": "Vascular endothelial growth factor receptor 1 (Homo sapiens) (UniProt P17948)", "experiment": "Inhibition of human FLT1 at 10 uM relative to control"}, "[33]": {"biological_target": "Substance-K receptor (Homo sapiens) (UniProt P21452)", "sequence (P21452 whole entry)": "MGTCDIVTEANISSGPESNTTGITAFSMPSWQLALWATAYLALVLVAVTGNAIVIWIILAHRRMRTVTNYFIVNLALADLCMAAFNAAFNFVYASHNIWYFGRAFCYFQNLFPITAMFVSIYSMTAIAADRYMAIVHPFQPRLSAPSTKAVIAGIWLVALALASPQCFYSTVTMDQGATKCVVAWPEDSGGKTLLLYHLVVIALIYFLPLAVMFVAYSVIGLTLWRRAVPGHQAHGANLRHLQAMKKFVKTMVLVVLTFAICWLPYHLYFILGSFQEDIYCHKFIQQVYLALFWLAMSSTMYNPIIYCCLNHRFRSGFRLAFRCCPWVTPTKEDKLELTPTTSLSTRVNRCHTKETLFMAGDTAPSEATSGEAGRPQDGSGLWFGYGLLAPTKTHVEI", "experiment": "Inhibition of human NK2 receptor at 10 uM relative to control"}, "[34]": {"biological_target": "Cathepsin G (Homo sapiens) (UniProt P08311)", "experiment": "Inhibition of human cathepsin G at 10 uM relative to control"}, "[35]": {"biological_target": "Interstitial collagenase (Homo sapiens) (UniProt P03956)", "experiment": "Inhibition of human MMP-1 at 10 uM relative to control"}, "Cavia porcellus [36]": {"species_on_record": "Cavia porcellus", "experiment": "Inhibition of guinea pig adenosine transporter at 10 nM relative to control"}, "[37]": {"biological_target": "Neurotensin receptor type 1 (Homo sapiens) (UniProt P30989)", "experiment": "Inhibition of human NT1 receptor at 10 uM relative to control"}, "Rattus norvegicus [38]": {"species_on_record": "Rattus norvegicus", "experiment": "Inhibition of rat GABA transporter at 10 uM relative to control"}, "[39]": {"biological_target": "Nitric oxide synthase, inducible (Mus musculus) (UniProt P29477)", "experiment": "Inhibition of mouse iNOS at 10 uM relative to control"}, "[40]": {"biological_target": "Androgen receptor (Rattus norvegicus) (UniProt P15207)", "experiment": "Inhibition of rat androgen receptor at 10 uM relative to control"}, "Cavia porcellus [41]": {"species_on_record": "Cavia porcellus", "experiment": "Inhibition of guinea pig adenosine transporter at 10 uM relative to control"}},
  "data": [
    {"smiles": "COc1ccc(CNC(=O)c2cc(-c3cc(Cl)cc(Cl)c3)cnc2-c2cccnc2)cc1OC", "values": [
      {"measurement": "inhibition", "setting": "[1]", "result": 8, "unit": "%"},
      {"measurement": "inhibition", "setting": "[2]", "result": 26, "unit": "%"},
      {"measurement": "inhibition", "setting": "Cricetinae", "result": 0, "unit": "%"},
      {"measurement": "inhibition", "setting": "Mu-type opioid receptor", "result": 26, "unit": "%"},
      {"measurement": "inhibition", "setting": "[3]", "result": 10, "unit": "%"},
      {"measurement": "inhibition", "setting": "Oryctolagus cuniculus [4]", "result": 2, "unit": "%"},
      {"measurement": "inhibition", "setting": "[5]", "result": 10, "unit": "%"},
      {"measurement": "inhibition", "setting": "[6]", "result": 0, "unit": "%"},
      {"measurement": "inhibition", "setting": "[7]", "result": -2, "unit": "%"},
      {"measurement": "inhibition", "setting": "[8]", "result": -6, "unit": "%"},
      {"measurement": "inhibition", "setting": "[9]", "result": 73, "unit": "%"},
      {"measurement": "inhibition", "setting": "[10]", "result": -7, "unit": "%"},
      {"measurement": "inhibition", "setting": "[11]", "result": 11, "unit": "%"},
      {"measurement": "inhibition", "setting": "Rattus norvegicus [12]", "result": 1, "unit": "%"},
      {"measurement": "inhibition", "setting": "D(3) dopamine receptor [13]", "result": 5, "unit": "%"},
      {"measurement": "inhibition", "setting": "[14]", "result": -1, "unit": "%"},
      {"measurement": "Ratio Ki", "setting": "Homo sapiens", "result": 1350},
      {"measurement": "inhibition", "setting": "[15]", "result": 3, "unit": "%"},
      {"measurement": "inhibition", "setting": "Oryctolagus cuniculus [16]", "result": 52, "unit": "%"},
      {"measurement": "inhibition", "setting": "[17]", "result": 3, "unit": "%"},
      {"measurement": "inhibition", "setting": "[18]", "result": 5, "unit": "%"},
      {"measurement": "inhibition", "setting": "[19]", "result": 19, "unit": "%"},
      {"measurement": "inhibition", "setting": "Rattus norvegicus [20]", "result": 3, "unit": "%"},
      {"measurement": "inhibition", "setting": "Gallus gallus", "result": 22, "unit": "%"},
      {"measurement": "inhibition", "setting": "[21]", "result": -3, "unit": "%"},
      {"measurement": "inhibition", "setting": "D(3) dopamine receptor [22]", "result": 19, "unit": "%"},
      {"measurement": "inhibition", "setting": "[23]", "result": 5, "unit": "%"},
      {"measurement": "inhibition", "setting": "Cavia porcellus [24]", "result": 32, "unit": "%"},
      {"measurement": "inhibition", "setting": "[25]", "result": 21, "unit": "%"},
      {"measurement": "inhibition", "setting": "Bos taurus", "result": 16, "unit": "%"},
      {"measurement": "inhibition", "setting": "[26]", "result": 20, "unit": "%"},
      {"measurement": "inhibition", "setting": "Rattus norvegicus [27]", "result": 9, "unit": "%"},
      {"measurement": "inhibition", "setting": "[28]", "result": -8, "unit": "%"},
      {"measurement": "inhibition", "setting": "[29]", "result": -2, "unit": "%"},
      {"measurement": "inhibition", "setting": "[30]", "result": 39, "unit": "%"},
      {"measurement": "inhibition", "setting": "[31]", "result": 17, "unit": "%"},
      {"measurement": "inhibition", "setting": "[32]", "result": 20, "unit": "%"},
      {"measurement": "inhibition", "setting": "[33]", "result": 25, "unit": "%"},
      {"measurement": "inhibition", "setting": "[34]", "result": -8, "unit": "%"},
      {"measurement": "inhibition", "setting": "[35]", "result": 4, "unit": "%"},
      {"measurement": "inhibition", "setting": "Cavia porcellus [36]", "result": 2, "unit": "%"},
      {"measurement": "inhibition", "setting": "[37]", "result": 21, "unit": "%"},
      {"measurement": "inhibition", "setting": "Rattus norvegicus [38]", "result": 3, "unit": "%"},
      {"measurement": "inhibition", "setting": "[39]", "result": 2, "unit": "%"},
      {"measurement": "inhibition", "setting": "[40]", "result": 7, "unit": "%"},
      {"measurement": "inhibition", "setting": "Cavia porcellus [41]", "result": 69, "unit": "%"}
    ]}
  ]
}
